“Also recorded” adds a separate entry of the source. Positions of bridges follow the written chain, without caps; N, C: chain ends. No end group written: not given here.
Columns and labels:
HMC-1 cells [1] = experiment: Ca^2+ mobilization in HMC-1 cells; assay type: cell-based, human; conditions: representative of 3 experiments; for intracellular Ca^2+ mobilization: indo-1 AM, 355/410 nm, C3a 10 nM, E7 1 µM, E7S 1 µM, compound 48/80 1 µg/ml
Summary of the method: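 HMC-1 cells were grown in IMDM with 10% FCS, 2 mM L-glutamine, penicillin and streptomycin. Cells at 1 × 10^6/ml were loaded with 1 µM indo-1 AM plus 1 µM pluronic F-127 for 30 min at room temperature, then washed and resuspended in HEPES-buffered saline. Stimuli were added sequentially at marked times: C3a 10 nM, test peptide 1 µM, test secretagogue 1 µg/ml. Fluorescence was read at excitation 355 nm and emission 410 nm.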

HA-tagged human MrgX1 = experiment: Degranulation of RBL-2H3 cells stably expressing MrgX1; assay type: cell-based; conditions: RBL-2H3 expressing MrgX1; for degranulation: peptides 1 µM, compound 48/80 100 ng/ml or antigen DNP-BSA 30 ng/ml, 30 min, representative of 3 experiments
[2] = system: bone marrow-derived mast cells; conditions: ref Erdei et al., 2004, Soruri et al., 2008; cited from earlier work
LAD2 mast cells [3] = experiment: Degranulation; assay type: cell-based, human; conditions: 30 min, β-hexosaminidase release; for degranulation: different concentrations, 3 – 4 experiments
Summary of the method: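 LAD2 cells, kept in StemPro-34 with 100 ng/ml SCF, were seeded at 5 × 10^3 per well overnight with human IgE (1 µg/ml). After washing, they were exposed for 30 min to graded test-compound concentrations in buffer with 0.1% BSA. Released β-hexosaminidase was assayed with 1 mM p-nitrophenyl-N-acetyl-β-D-glucosamine (1.5 h, 37°C), stopped with 0.1 M Na2CO3/NaHCO3, and read at A405. Values are percent of the 0.1% Triton X-100 lysate total, mean ± S.E.M of 3–4 experiments.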

HMC-1 cells [4] = conditions: ref Ahamed et al., 2004, Ali et al., 2000; cited from earlier work
[5] = system: peripheral blood CD34^+ cell-derived mast cells; conditions: ref Fukuoka et al., 2008, Lappalainen et al., 2007, Oskeritzian et al., 2005, Venkatesha et al., Woolhiser et al., 2004; cited from earlier work
mast cell = conditions: ref Hartmann et al., 1997; Nilsson et al., 1996; cited from earlier work
[6] = system: rat basophilic leukemia, RBL-2H3 cells; conditions: ref Erdei et al., 2004, Soruri et al., 2008; cited from earlier work
LAD2 mast cells [7] = experiment: Ca^2+ mobilization in LAD2 mast cells; assay type: cell-based, human; conditions: indo-1 AM, C3a 10 nM, E7 1 µM, representative of 3 experiments; for intracellular Ca^2+ mobilization: 355/410 nm, E7S 1 µM, compound 48/80 1 µg/ml
Summary of the method: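 LAD2 cells were kept in StemPro-34 with supplements, 2 mM L-glutamine, penicillin, streptomycin and 100 ng/ml SCF, hemi-depleted weekly. Cells at 0.2 × 10^6/ml were loaded with 1 µM indo-1 AM plus 1 µM pluronic F-127 for 30 min at room temperature, washed and resuspended in HEPES-buffered saline. C3a (10 nM) or test peptide (1 µM) was added at marked times. Fluorescence was read at excitation 355 nm and emission 410 nm.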

HA-tagged human MrgX2 = experiment: Degranulation of RBL-2H3 cells stably expressing MrgX2; assay type: cell-based; conditions: RBL-2H3 expressing MrgX2; for degranulation: peptides 1 µM, compound 48/80 100 ng/ml or antigen DNP-BSA 30 ng/ml, 30 min, representative of 3 experiments
Summary of the method: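 RBL-2H3 cells were nucleofected with HA-tagged receptor plasmid, selected in G418 (1mg/ml) and sorted by anti-HA staining for equivalent expression. 5 × 10^4 cells were primed overnight with mouse anti-DNP IgE (1 µg/ml), washed and stimulated 30 min in 0.1% BSA buffer. Supernatant β-hexosaminidase was read with 1 mM p-nitrophenyl-N-acetyl-β-D-glucosamine (1.5 h, 37°C), stopped with carbonate buffer, A405, as percent of Triton X-100 lysate total.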

[8] = system: CD34^+-derived human mast cells; experiment: Degranulation; assay type: cell-based; conditions: 30 min, E7 or E7S 1 µM, 3 – 4 experiments
Summary of the method: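 Primary mast cells were grown 7–10 weeks from human CD34+ progenitors in StemPro-34 with SCF and IL-6 (100 ng/ml each), plus IL-3 (30 ng/ml) in the first week only. Cells (5 × 10^3 per well) were primed overnight with human IgE (1 µg/ml), washed, and stimulated 30 min in 0.1% BSA buffer with test peptides at 100 nM or 1 µM. β-Hexosaminidase release was measured at 405 nm and expressed as percent of lysate total, mean ± S.E.M of 3–4 experiments.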

[9] = ref Lu et al., 1984; cited from earlier work
C5a receptor = conditions: ref Subramanian, 2011; cited from earlier work
MrgX2 [10] = conditions: requires tryptophan and a positively charged residue; ref Subramanian, 2011; cited from earlier work
MrgX2 [11] = conditions: 2003, cited from earlier work; for structural requirement for MrgX2 activation: ref Robas et al.
MrgX1 = conditions: ref Lembo et al., 2002; Robas et al., 2003; cited from earlier work
C3a receptor [12] = conditions: versus C3a receptor agonist peptide (C3aP), ref Ember et al., 1991; cited from earlier work
C3a receptor [13] = conditions: guinea pig ileum, C3a versus C5a; ref Ember et al., 1991; cited from earlier work
guinea pig platelet = conditions: ref Ember et al., 1991; cited from earlier work
guinea pig skin = conditions: ref Ember et al., 1991; cited from earlier work
[14] = system: mock transfected RBL-2H3 cells; experiment: Degranulation of mock transfected RBL-2H3 cells; assay type: cell-based, rat; conditions: C3a 100 nM, peptides 1 µM, compound 48/80 100 ng/ml or antigen DNP-BSA 30 ng/ml, 30 min, representative of 3 experiments
Summary of the method: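 Rat RBL-2H3 cells, grown in DMEM with 10% FBS and mock-transfected, were seeded at 5 × 10^4 per well and sensitised with anti-DNP IgE (1 µg/ml, 16 h). After washing, they were challenged 30 min in 0.1% BSA buffer with test agents or DNP-BSA antigen. Supernatant β-hexosaminidase was assayed with 1 mM p-nitrophenyl-N-acetyl-β-D-glucosamine (1.5 h, 37°C) at A405, relative to a 0.1% Triton X-100 lysate. Data are representative of 3 experiments.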

Substance: C3a: purified human anaphylatoxin C3a, from Complement Technology
- Ca^2+ response to C3a added after E7S or compound 48/80 (HMC-1 cells [1]; C3a 10 nM as second stimulus): fully responsive to C3a
- intracellular Ca^2+ mobilization (HMC-1 cells [1]): caused Ca^2+ mobilization in an immature mast cell line, HMC-1; also recorded: induced Ca^2+ mobilization of similar magnitude and duration in HMC-1 cells
- degranulation by C3a (HA-tagged human MrgX1; C3a (1 µM) in text): did not activate RBL-2H3 cells expressing MrgX1 or MrgX2; also recorded: at concentrations up to 1 µM did not induce degranulation in cells expressing either human MrgX1 or MrgX2
- degranulation [2]: does not induce degranulation
- degranulation (LAD2 mast cells [3]): induced Ca^2+ mobilization and degranulation in a differentiated human mast cell line, LAD2; also recorded: induced a dose-dependent degranulation of LAD2 mast cells
- Ca^2+ mobilization (HMC-1 cells [4]): responds to C3a for a transient Ca^2+ mobilization
- degranulation [5]: induces degranulation
- mast cell chemoattractant activity (mast cell): one of the most potent mast cell chemoattractants known
- degranulation [6]: does not induce degranulation
- intracellular Ca^2+ mobilization (LAD2 mast cells [7]): induced Ca^2+ mobilization; also recorded: induced rapid Ca^2+ responses in LAD2 cells which peaked within seconds after stimulation
- duration/magnitude of Ca^2+ response, C3a versus E7 (LAD2 mast cells [7]): markedly reduced
- degranulation by C3a (HA-tagged human MrgX2; C3a (1 µM) in text): did not activate RBL-2H3 cells expressing MrgX1 or MrgX2; also recorded: at concentrations up to 1 µM did not induce degranulation in cells expressing either human MrgX1 or MrgX2

Substance: LRAGSRYKKWALKWG [E7S]
- degranulation of primary mast cells [8]: these peptides induced degranulation in primary mast cells
- intracellular Ca^2+ mobilization (HMC-1 cells [1]): did not initiate Ca^2+ responses in this cell line
- degranulation (LAD2 mast cells [3]): also induced mast cell degranulation in a dose-dependent manner
- intracellular Ca^2+ mobilization (LAD2 mast cells [7]): induced robust and sustained Ca^2+ responses in LAD2 mast cells
- degranulation (HA-tagged human MrgX2): responded to CST, E7, E7S and compound 48/80

Substance: NYITELRRQHARASHLGLAR [C3aP]
- degranulation of primary mast cells [8]: these peptides induced degranulation in primary mast cells
- biological potency compared with natural C3a [9]: expresses biological potency equal to natural C3a
- degranulation (LAD2 mast cells [3]): as with LAD2 cells, these peptides induced degranulation

Substance: PMX-53
- C5a receptor antagonism (C5a receptor): potent C5a receptor antagonist
- activation of human mast cells via MrgX2 (MrgX2 [10]): activates human mast cells via MrgX2

Substance: Pro-[Cys-Lys-Asn-Phe-Phe-Trp-Lys-Thr-Phe-Ser-Ser-Cys]-Lys (disulfide) (PCKNFFWKTFSSCK; disulfide 2-13) [CST, Cortistatin-14]
- ligand of MrgX2 (MrgX2 [11]; ref Lembo et al., 2002, Robas et al.): Ligands for MrgX1 and MrgX2 have been identified
- structural requirement for MrgX2 activation (MrgX2 [11]): both the N-terminal proline and the C-terminal lysine are required for MrgX2 activation
- degranulation (HA-tagged human MrgX2): responded to CST, E7, E7S and compound 48/80

Substance: Tyr-Gly-Gly-Phe-Met-Arg-Arg-Val-Gly-Arg-Pro-Glu-Trp-Trp-Met-Asp-Tyr-Gln-Lys-Arg-Tyr-Gly [BAM-22P, Bovine Adrenal Medulla Docosapeptide]
- degranulation (HA-tagged human MrgX1): responded only to BAM-22P and compound 48/80 for degranulation
- ligand of MrgX1 (MrgX1): Ligands for MrgX1 and MrgX2 have been identified

Substance: WWGKKYRASKLGLAR [E7]
- degranulation of primary mast cells [8]: these peptides induced degranulation in primary mast cells
- intracellular Ca^2+ mobilization (HMC-1 cells [1]): caused Ca^2+ mobilization in an immature mast cell line, HMC-1; also recorded: induced Ca^2+ mobilization of similar magnitude and duration in HMC-1 cells
- potency for mast cell degranulation compared with C3a (LAD2 mast cells [3]): its potency for mast cell degranulation was lower than that of C3a
- degranulation (LAD2 mast cells [3]): induced Ca^2+ mobilization and degranulation in a differentiated human mast cell line, LAD2; also recorded: induced a dose-dependent increase in degranulation in LAD2 mast cells
- potency relative to C3aP in guinea pigs (C3a receptor [12]): 12 –15 fold
- cross-desensitization of ileum contraction (C3a receptor [13]): cross-desensitized the ability of C3a but not C5a to induce guinea pig ileum contraction
- increase in guinea pig platelet aggregation activity compared to C3aP (guinea pig platelet): ~ 1500%
- concentrations required to induce vascular permeability compared to C3aP (guinea pig skin): much lower concentrations of E7 were required to induce vascular permeability in guinea pig skin
- intracellular Ca^2+ mobilization (LAD2 mast cells [7]): induced Ca^2+ mobilization; also recorded: induced rapid Ca^2+ responses in LAD2 cells which peaked within seconds after stimulation
- duration/magnitude of Ca^2+ response, C3a versus E7 (LAD2 mast cells [7]): prominent and sustained response
- degranulation (HA-tagged human MrgX2): activated RBL-2H3 cells expressing MrgX2; also recorded: responded to CST, E7, E7S and compound 48/80

Substance: antigen: antigen (DNP-BSA, 30 ng/ml) on anti-DNP specific IgE-primed cells
- degranulation (HA-tagged human MrgX1): responded to antigen for degranulation
- degranulation [14]: responded to antigen for degranulation
- degranulation (HA-tagged human MrgX2): responded to antigen for degranulation

Substance: cortistatin-17 [CST-17]
- structural requirement for MrgX2 activation (MrgX2 [11]): both the N-terminal proline and the C-terminal lysine are required for MrgX2 activation

From PMC3169012 (European journal of pharmacology, 2011)
